From ChEMBL document CHEMBL3414450, “Synthetic phenylethanoid glycoside derivatives as potent neuroprotective agents” (Eur J Med Chem, 2015)
Active and inactive are the calls of the source. The calls are words filed in the database; no cut-off is given here.

What was measured:
[1] = Cytotoxicity against rat PC12 cells assessed as cell viability at 100 uM incubated for 6 hrs prior to PBS treatment measured after 1 hr by MTT assay; type: cell-based; conditions: pc-12, 1 h
[2] = tested on: PC-12; assay: Neuroprotective activity in rat PC12 cells assessed as decrease in 6-OHDA-induced early and late apoptosis at 6.25 to 50 uM incubated for 6 hrs prior to 6-OHDA challenge measured after 24 hrs by annexin V/propidium iodide staining-based fluorescence microscopic analysis; type: functional, cell-based
How it was run: (§1)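 PC12 cells on coverslips (1×10^5/well) pretreated 6 h with compound, then given 100 μM 6-OHDA for 24 h at 37 °C. After two PBS washes, stained with Annexin V-FITC/PI, each diluted 1:100 in binding buffer and mixed 1:1. Imaged by fluorescence microscopy (ex 488; em 515–545 and 575–635 nm). Apoptotic and necrotic cells counted in five fields, three separate groups. Edaravone was the positive control.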

[3] = tested on: PC-12; assay: Neuroprotective activity in rat PC12 cells assessed as decrease in H2O2-induced cell death at 100 uM incubated for 6 hrs prior to H2O2 challenge measured after 1 hr by MTT assay; type: functional, cell-based
How it was run: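 PC12 cells seeded at 1×10^5/well for 24 h. Pretreated 6 h with compound (100 μM; DMSO stock diluted in PBS), then challenged with 300 μM H2O2 for 1 h at 37 °C. MTT at 5 mg/mL for 4 h, DMSO solubilisation, A570. Survival is given as % of the PBS-treated control, mean ± SD, n = 3. Vitamin C was the positive control.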

[4] = tested on: PC-12; assay: Neuroprotective activity in rat PC12 cells assessed as decrease in 6-OHDA-induced cell death incubated for 6 hrs prior to 6-OHDA challenge measured after 24 hrs by MTT assay; type: functional, cell-based
How it was run: (§2)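 PC12 cells seeded at 1×10^5/well for 24 h, pretreated 6 h with compound (6.25–100 μM; DMSO stock diluted in PBS), then exposed to 100 μM 6-OHDA for 24 h at 37 °C. Viability read by MTT (5 mg/mL, 4 h), DMSO, absorbance 570 nm. Expressed as % of the PBS-treated control, mean ± SD, n = 3.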

[5] = tested on: PC-12; assay: Neuroprotective activity in rat PC12 cells assessed as decrease in 6-OHDA-induced intracellular ROS level incubated for 6 hrs prior to 6-OHDA challenge measured after 24 hrs by DCFH-DA dye-based spectrofluor analysis; type: functional, cell-based
How it was run: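 PC12 cells (1×10^5/well) pretreated 6 h with compound at several concentrations one day after seeding, then given 100 μM 6-OHDA for 24 h at 37 °C. Loaded with DCFH-DA (1:1000 in DMEM) for 30 min at 37 °C, 5% CO2, then washed three times with PBS. DCF fluorescence read at 488/525 nm in five fields per well. Untreated cells are set to 100%, mean ± SD, n = 3. Edaravone was the positive control.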

[6] = tested on: PC-12; assay: Neuroprotective activity in rat PC12 cells assessed as decrease in 6-OHDA-induced cell death at 6.25 to 100 uM incubated for 6 hrs prior to 6-OHDA challenge measured after 24 hrs by MTT assay; type: functional, cell-based; how it was run: as §2
[7] = tested on: PC-12; assay: Neuroprotective activity in rat PC12 cells assessed as decrease in 6-OHDA-induced apoptosis at 200 uM incubated for 6 hrs prior to 6-OHDA challenge measured after 24 hrs by annexin V/propidium iodide staining-based fluorescence microscopic analysis; type: functional, cell-based; how it was run: as §1
[8] = tested on: PC-12; assay: Neuroprotective activity in rat PC12 cells assessed as decrease in 6-OHDA-induced early and late apoptosis at 1.56 to 6.25 uM incubated for 6 hrs prior to 6-OHDA challenge measured after 24 hrs by annexin V/propidium iodide staining-based fluorescence microscopic analysis; type: functional, cell-based; how it was run: as §1
[9] = tested on: PC-12; assay: Neuroprotective activity in rat PC12 cells assessed as decrease in 6-OHDA-induced early and late apoptosis at 6.25 to 25 uM incubated for 6 hrs prior to 6-OHDA challenge measured after 24 hrs by annexin V/propidium iodide staining-based fluorescence microscopic analysis; type: functional, cell-based; how it was run: as §1

Row | Structure (SMILES) | Activity [1] | Activity [3] | Activity [4] | Activity [5] | Activity [6] | other results
1 | O=C(Cc1ccc(O)c(O)c1)O[C@H]1[C@H](O)[C@@H](O)[C@H](OCCc2ccc(O)c(O)c2)O[C@@H]1CO | Non-toxic | Active | Dose-dependent effect | Dose-dependent effect | – | Activity [2]: Active
2 | OC[C@H]1O[C@@H](OCCc2ccc(O)c(O)c2)[C@H](O)[C@@H](O)[C@@H]1O | – | Active | – | – | Active | –
3 | CC1=NN(c2ccccc2)C(=O)C1 | – | – | – | – | – | Activity [7]: inactive
4 | O=C(/C=C/c1ccc(O)c(O)c1)O[C@H]1[C@H](O)[C@@H](O)[C@H](OCCc2ccc(O)c(O)c2)O[C@@H]1CO | – | Active | – | – | Active | –
5 | O=C(/C=C/c1ccc(Cl)cc1)O[C@H]1[C@H](O)[C@@H](O)[C@H](OCCc2ccc(O)c(O)c2)O[C@@H]1CO | – | Active | – | – | Active | –
6 | COc1ccc(/C=C/C(=O)O[C@H]2[C@H](O)[C@@H](O)[C@H](OCCc3ccc(O)c(O)c3)O[C@@H]2CO)cc1OC | – | inactive | – | – | – | –
7 | O=C(/C=C/c1ccc(O)c(O)c1)OCCc1ccc(O)c(O)c1 | Non-toxic | Active | Dose-dependent effect | Dose-dependent effect | – | Activity [8]: Active
8 | O=C(/C=C/c1ccc(F)c(F)c1)O[C@H]1[C@H](O)[C@@H](O)[C@H](OCCc2ccc(O)c(O)c2)O[C@@H]1CO | – | Active | – | – | Active | –
9 | COC(=O)[C@]1(OC)C[C@H](O)[C@@H](NC(=O)/C=C/c2ccc(O)c(O)c2)[C@H]([C@H](O)[C@H](O)CO)O1 | Non-toxic | Active | Dose-dependent effect | Dose-dependent effect | – | Activity [9]: Active
